≈ marks a conversion by molar mass, not a printed value.
Key:
[1] = AUC (0 to 24 hrs) in thigh interstitial fluid of diabetic patient with chronic wound infection at […], iv loading dose followed by […], iv BID for […] by microdialysis; format: ADME, organism-based; set-up: time < 24 hr, route intravenous; conditions: human
In short: (§1)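 Subcutaneous microdialysis probes (30 mm membrane, 20 kDa cutoff) placed before dosing, one within 10 cm of wound margin and one in uninfected thigh of the same limb. Patients given IV 100 mg load then 50 mg q12h.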

Plasma [2] = test: AUC (0 to 24 hrs) in plasma of diabetic patient with chronic wound infection at […], iv loading dose followed by […], iv BID for 2 to 3 doses by microdialysis; format: ADME, organism-based; set-up: time < 24 hr, route intravenous; conditions: human, in vivo
In short: (§2)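 Eight adult diabetic patients; IV 100 mg loading dose over 1 h via peripheral vein, then 50 mg over 1 h every 12 h for 2–3 further doses. Heparinized venous blood from contralateral arm at 0–12 h over a steady-state interval; plasma stored −80°C; HPLC (linear 0.05–5 μg/ml). Noncompartmental analysis: Cmax by inspection, log-linear trapezoidal AUC0-24, t1/2 = 0.693/λz (≥3 terminal points), […].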

[3] = Tmax in plasma of diabetic patient with chronic wound infection at […], iv loading dose followed by […], iv BID for 2 to 3 doses by microdialysis; format: ADME, organism-based; conditions: human; in short: as §2
Plasma [4] = test: Clearance at steady state in plasma of diabetic patient with chronic wound infection at […], iv loading dose followed by […], iv BID for 2 to 3 doses by microdialysis; format: ADME, organism-based; conditions: human, in vivo; in short: as §2
[5] = AUC (0 to 24 hrs) in wound interstitial fluid of diabetic patient with chronic wound infection at […], iv loading dose followed by […], iv BID for […] by microdialysis; format: ADME, organism-based; set-up: time < 24 hr, route intravenous; conditions: human; in short: as §1
[6] = Cmax in thigh interstitial fluid of diabetic patient with chronic wound infection at […], iv loading dose followed by […], iv BID for […] by microdialysis; format: ADME, organism-based; set-up: route intravenous; conditions: human; in short: as §1
[7] = Cmax in plasma of diabetic patient with chronic wound infection at […], iv loading dose followed by […], iv BID for 2 to 3 doses by microdialysis; format: ADME, organism-based; set-up: route intravenous; conditions: human; in short: as §2
[8] = Drug penetration in blister fluid of healthy human at […], iv loading dose followed by […], iv BID for 2 to 3 doses by microdialysis; format: ADME, organism-based; conditions: in vivo
[9] = Terminal half life in plasma of diabetic patient with chronic wound infection at […], iv loading dose followed by […], iv BID for 2 to 3 doses by microdialysis; format: ADME, organism-based; conditions: human; in short: as §2
[10] = Volume of distribution at steady state in plasma of diabetic patient with chronic wound infection at […], iv loading dose followed by […], iv BID for 2 to 3 doses by microdialysis; format: ADME, organism-based; conditions: human, read-out: Vdss; in short: as §2
[11] = Ratio of AUC (0 to 24 hrs) in plasma diabetic patient with chronic wound infection to MIC for methicillin-resistant Staphylococcus aureus; format: functional
In short: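 Eight adult diabetic patients; tigecycline 100 mg IV over 1 h, then 50 mg over 1 h every 12 h for 2–3 more doses. Venous plasma was sampled over the 12-h steady-state interval and total drug measured by HPLC.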

[12] = Ratio of AUC (0 to 24 hrs) in patient with complicated skin and skin structure infections to MIC for Staphylococcus aureus; format: functional
[13] = fAUC (0 to 24 hrs) to MIC for Staphylococcus aureus infected in thigh of ICR mouse; format: functional, Thigh muscle
[14] = Terminal half life in thigh interstitial fluid of diabetic patient with chronic wound infection at […], iv loading dose followed by […], iv BID for […] by microdialysis; format: ADME, organism-based; conditions: human; in short: as §1
[15] = Ratio of AUC (0 to 24 hrs) in thigh interstitial fluid of diabetic patient with chronic wound infection to MIC for methicillin-resistant Staphylococcus aureus; format: functional, Thigh muscle
[16] = Drug penetration in thigh interstitial fluid of diabetic patient with chronic wound infection at […], iv BID for […] by microdialysis; format: ADME, organism-based; conditions: human, in vivo
In short: (§3)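 Tissue penetration is interstitial AUC0-24 (wound or thigh, microdialysis, recovery-corrected) divided by free plasma AUC0-24 × 100. Free plasma values come from the protein-binding polynomial applied to total concentrations. Sampling over a 12-h steady-state interval after IV 100 mg load then 50 mg q12h. Sites were compared by t test or Mann-Whitney.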

Staphylococcus aureus = test: Antimicrobial activity against methicillin-resistant Staphylococcus aureus by CLSI method; format: functional
[17] = fTmax in plasma of diabetic patient with chronic wound infection at […], iv loading dose followed by […], iv BID for 2 to 3 doses by microdialysis; format: ADME, organism-based; conditions: human
In short: (§4)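 Steady-state plasma after IV 100 mg loading then 50 mg every 12 h (1-h infusions) in diabetic patients. Total HPLC plasma levels converted to free using a polynomial fitted to ultrafiltration-derived percent unbound versus plasma concentration (y = y0 + a/x + b/x² + c/x³). Free-drug profiles analysed noncompartmentally; Cmax by visual inspection.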

[18] = Tmax in wound interstitial fluid of diabetic patient with chronic wound infection at […], iv loading dose followed by […], iv BID for […] by microdialysis; format: ADME, organism-based; conditions: human; in short: as §1
[19] = Drug recovery in thigh interstitial fluid of diabetic patient with chronic wound infection at […], iv loading dose followed by […], iv BID for 2 to 3 doses by microdialysis; format: ADME, organism-based; conditions: human, in vivo
In short: (§5)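 In vivo recovery by retrodialysis for each catheter after the final sampling. Perfusate was lactated Ringer's containing 500 μg/ml drug, perfused for 1 h at 2 μl/min. Recovery = 100 − (100 × Cdialysate/Cperfusate), measured by HPLC.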

[20] = Drug recovery in wound interstitial fluid of diabetic patient with chronic wound infection at […], iv loading dose followed by […], iv BID for 2 to 3 doses by microdialysis; format: ADME, organism-based; conditions: human, in vivo; in short: as §5
[21] = Ratio of fAUC (0 to 24 hrs) in plasma of diabetic patient with chronic wound infection to MIC for methicillin-resistant Staphylococcus aureus; format: functional
In short: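 Same patients and IV regimen (100 mg load, then 50 mg q12h). Total plasma levels measured by HPLC over the 12-h steady-state interval were converted to free drug using a polynomial fit of ultrafiltration protein binding, measured in triplicate at 1, 6 and 12 h.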

Plasma [22] = test: fCmax in plasma of diabetic patient with chronic wound infection at […], iv loading dose followed by […], iv BID for 2 to 3 doses by microdialysis; format: ADME, organism-based; conditions: human, in vivo; in short: as §4
[23] = Terminal half life in wound interstitial fluid of diabetic patient with chronic wound infection at […], iv loading dose followed by […], iv BID for […] by microdialysis; format: ADME, organism-based; conditions: human; in short: as §1
[24] = Tmax in thigh interstitial fluid of diabetic patient with chronic wound infection at […], iv loading dose followed by […], iv BID for […] by microdialysis; format: ADME, organism-based; conditions: human; in short: as §1
[25] = Cmax in wound interstitial fluid of diabetic patient with chronic wound infection at […], iv loading dose followed by […], iv BID for […] by microdialysis; format: ADME, organism-based; set-up: route intravenous; conditions: human; in short: as §1
[26] = Drug penetration in wound interstitial fluid of diabetic patient with chronic wound infection at […], iv loading dose followed by […], iv BID for […] by microdialysis; format: ADME, organism-based; conditions: human, in vivo; in short: as §3

## CN(C)c1cc(NC(=O)CNC(C)(C)C)c(O)c2c1C[C@H]1C[C@H]3[C@H](N(C)C)C(O)=C(C(N)=O)C(=O)[C@@]3(O)C(O)=C1C2=O [TIGECYCLINE]
[1]
  AUC at 24 h: 2520 ng·h/mL
Plasma [2]
  AUC: 3990 ng·h/mL
[3]
  Tmax: 1.13 h
Plasma [4]
  CLss: 4.67 mL/min/kg
[5]
  AUC at 24 h: 2600 ng·h/mL
[6]
  Cmax: 180 ng/mL
[7]
  Cmax: 420 ng/mL
[8]
  Drug uptake: 74%
[9]
  half-life: 9.73 h
[10]
  Vd: 3.95 L/kg
[11]
  RatioAUC/MIC: 33.25
[12]
  RatioAUC/MIC: 17.9
[13]
  fAUC/MIC: 5.7
[14]
  half-life: 16 h
[15]
  RatioAUC/MIC: 21
[16]
  Drug uptake: 98.94%
Staphylococcus aureus
  MIC90: 0.12 µg/mL (≈ 0.205 µM)
[17]
  Tmax: 1.13 h
[18]
  Tmax: 4.38 h
[19]
  Activity: 53.48%
[20]
  Activity: 57.03%
[21]
  RatioAUC/MIC: 22.1
Plasma [22]
  Cmax_unbound: 160 ng/mL
[23]
  half-life: 24.9 h
[24]
  Tmax: 3.38 h
[25]
  Cmax: 160 ng/mL
[26]
  Drug uptake: 100%

Source: ChEMBL document CHEMBL1671769, “Tissue penetration and pharmacokinetics of tigecycline in diabetic patients with chronic wound infections described by using in vivo microdialysis” (Antimicrob Agents Chemother, 2010)
